Active and inactive are the calls of the source. No cut-off for these calls is given here.
How the values were obtained:
Tubulin (Homo sapiens) [1] = target: T1, Tubulin (Homo sapiens) (UniProt P68371+Q9H4B7+P0DPH7+P68366+Q13509+Q71U36+P04350+Q3ZCM7+P07437+P68363+Q9BQE3+Q6PEY2+Q13885+Q9BVA1+Q9BUF5); test: Induction of microtubule stabilization (unknown origin) at 5 uM; type: protein-complex assay
MCF7 = test: Cytotoxicity against human MCF7 cells incubated for 72 hrs by Sulphorhodamine assay; type: functional, cell-based; details: MCF7, 72 h
[2] = Selectivity index, ratio of IC50 for african green monkey Vero cells to IC50 for human K562 cells; type: toxicity; details: Vero cells versus K562 cells, read-out: Ratio IC50
K562 [3] = test: Cytotoxicity against human K562 cells incubated for 72 hrs by Sulphorhodamine assay; type: functional, cell-based; details: K562, 72 h
MDA-MB-231 [4] = test: Cytotoxicity against human MDA-MB-231 cells incubated for 72 hrs by Sulphorhodamine assay; type: functional, cell-based; details: MDA-MB-231, 72 h
[5] = Cytotoxicity against african green monkey Vero cells incubated for 72 hrs by Sulphorhodamine assay; type: toxicity, cell-based; details: African green monkey (Chlorocebus sabaeus)
[6] = Antiinflammatory activity in mouse peritoneal macrophage assessed as inhibition of LPS-induced IL6 production at 1 ug/ml relative to control; type: functional; design: scale not given: the % may be the effect or the level left; details: dose 1 µg/ml
[7] = Antiinflammatory activity in mouse peritoneal macrophage assessed as reduction in LPS-induced IL6 production at 1 ug/ml; type: functional; details: dose 1 µg/ml
[8] = Antiinflammatory activity in mouse peritoneal macrophage assessed as reduction in LPS-induced TNFalpha production at 1 ug/ml; type: functional; details: dose 1 µg/ml
[9] = Antiinflammatory activity in mouse peritoneal macrophage assessed as inhibition of LPS-induced TNFalpha production at 1 ug/ml relative to control; type: functional; design: scale not given: the % may be the effect or the level left; details: dose 1 µg/ml
Homo sapiens = species on record: Homo sapiens; test: Selectivity ratio, ratio of inhibition of HDAC in human HeLa nuclear extract assessed as residual activity to inhibition of human recombinant HDAC6 assessed as residual activity
Procedure, shortened: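 Compounds at 20 μM tested by fluorometric assay on HeLa nuclear extract (class I/II HDACs) and on human recombinant HDAC6. Residual activity is expressed relative to untreated control. Selectivity is the ratio of PanHDAC to HDAC6 residual activity: ≥7 high, 2.5–6.9 moderate, <2.5 low.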

[10] = Antiinflammatory activity in mouse peritoneal macrophage assessed as reduction in LPS-induced IL6 production at 10 ug/ml; type: functional; details: dose 10 µg/ml
K562 [11] = test: Induction of cell cycle arrest in human K562 cells assessed as S phase arrest at 1.625 to 6.5 uM incubated for 24 hrs by propidium iodide staining based method; type: functional; details: dose 1.625-6.5 µM
[12] = Antiinflammatory activity in mouse peritoneal macrophage assessed as reduction in LPS-induced TNFalpha production at 10 ug/ml; type: functional; details: dose 10 µg/ml
[13] = Antiinflammatory activity in mouse peritoneal macrophage assessed as inhibition of LPS-induced IL6 production at 10 ug/ml relative to control; type: functional; design: scale not given: the % may be the effect or the level left; details: dose 10 µg/ml
Tubulin (Homo sapiens) [14] = target: T1, Tubulin (Homo sapiens); test: Induction of microtubule stabilization (unknown origin) at 1 to 5 uM; type: protein-complex assay; details: dose 1-5 µM
MDA-MB-231 [15] = test: Induction of cell cycle arrest in human MDA-MB-231 cells assessed as S phase arrest at 1.625 to 6.5 uM incubated for 24 hrs by propidium iodide staining based method; type: functional; details: dose 1.625-6.5 µM
Tubulin (Homo sapiens) [16] = target: T1, Tubulin (Homo sapiens); test: Induction of microtubule stabilization in human HeLa cells assessed as effect on cellular cytoskeletal network of tubulin at 5 to 10 uM incubated for 4 hrs by Alexa Fluor 488 staining based confocal microscopic analysis; type: cell-based; details: dose 5-10 µM
Procedure, shortened: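 HeLa cells treated for 4 h at 5 and 10 μM. Microtubules immunostained with Alexa Fluor 488-conjugated anti-β-tubulin and imaged by confocal microscopy with a 60× Plan Apochromat objective. References: paclitaxel 5 nM, podophyllotoxin 5 μM.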

[17] = Antiinflammatory activity in mouse peritoneal macrophage assessed as inhibition of LPS-induced TNFalpha production at 10 ug/ml relative to control; type: functional; design: scale not given: the % may be the effect or the level left; details: dose 10 µg/ml
MDA-MB-231 [18] = test: Induction of cell cycle arrest in human MDA-MB-231 cells assessed as S phase arrest at 0.285 to 1.14 uM incubated for 24 hrs by propidium iodide staining based method; type: functional; details: dose 0.285-1.14 µM

Structure (SMILES)	IC50 (MCF7) [µM]	selectivity ratio [2]	IC50 (K562 [3]) [µM]	IC50 (MDA-MB-231 [4]) [µM]	IC50 at 72 h [5] [µM]	Ratio (Homo sapiens)	other results
CC(=O)O[C@H]1C(=O)[C@@]2(C)[C@H]([C@H](OC(=O)c3ccccc3)[C@]3(O)C[C@H](OC(=O)[C@H](O)[C@@H](NC(=O)c4ccccc4)c4ccccc4)C(C)=C1C3(C)C)[C@]1(OC(C)=O)CO[C@@H]1C[C@@H]2O							Activity (Tubulin (Homo sapiens) [1]): Active
COc1cc2c(cc1OC)C(=O)C(Cc1ccc(CCC(=O)NO)cc1)C2 (stereo not drawn)	51.7	1.6	30.4	32.6	48.7		
COc1cc2c(cc1OC)C(=O)C(Cc1ccc(C(=O)NO)cc1)C2 (stereo not drawn)	> 100		> 100	> 100	193		
C[C@@H]1C[C@H]2[C@@H]3CCC4=CC(=O)C=C[C@]4(C)[C@@]3(F)[C@@H](O)C[C@]2(C)[C@@]1(O)C(=O)CO [DEXAMETHASONE]							Activity [6]: 40.5%; Activity [7]: 1792.75 pg/mL; Activity [8]: 581.27 pg/mL; Activity [9]: 52.82%
COc1ccc2c(c1)CC(Cc1ccc(C(=O)NO)cc1)C2=O (stereo not drawn)	55.2	2.99	18.6	28.8	55.5		
COc1cc(C2/C(=C/c3ccc(C(=O)NO)cc3)C(=O)c3cc(OC)c(OC)c(OC)c32)cc(OC)c1OC (stereo not drawn)	60.1	1.51	47.7	> 100	72.2	inactive	
COc1cc(C2/C(=C/c3ccc(/C=C/C(=O)NOC(C)=O)cc3)C(=O)c3cc(OC)c(OC)c(OC)c32)cc(OC)c1OC (stereo not drawn)	75	2.01	23.6	19.1	47.5	inactive	
COc1cc(C2c3c(cc(OC)c(OC)c3OC)C(=O)C2Cc2ccc(C(=O)NO)cc2)cc(OC)c1OC (stereo not drawn)	87.5	2.5	36.8	> 100	91.8	> 7	
CC/C(=C(\c1ccccc1)c1ccc(OCCN(C)C)cc1)c1ccccc1 [TAMOXIFEN]				18.5	36.2		
COc1ccc2c(c1)C/C(=C/c1ccc(C(=O)NOCc3ccccc3)cc1)C2=O						> 7	
COc1ccc2c(c1)C/C(=C/c1ccc(/C=C/C(=O)NOCc3ccccc3)cc1)C2=O						2.5	
COc1cc2c(cc1OC)C(=O)/C(=C\c1ccc(/C=C/C(=O)NO)cc1)C2	> 100	> 1	> 100	> 100	129	inactive	
CN1CCc2c(c3ccccc3n2Cc2ccc(C(=O)NO)cc2)C1 [TUBASTATIN A]			2.07				
COc1cc2c(cc1OC)C(=O)/C(=C\c1ccc(C(=O)NOCc3ccccc3)cc1)C2						> 7	
COc1ccc2c(c1)C/C(=C/c1ccc(/C=C/C(=O)NO)cc1)C2=O	97.5	≤ 1	> 100	> 100	100	> 7	
COc1cc2c(cc1OC)C(=O)/C(=C\c1ccc(/C=C/C(=O)NOCc3ccccc3)cc1)C2						2.5	
COc1cc([C@@H]2c3cc4c(cc3[C@H](O)[C@H]3COC(=O)[C@H]23)OCO4)cc(OC)c1OC [PODOFILOX]	10		18.4	20.2			
COc1cc(C2/C(=C/c3ccc(OCCCC(=O)NO)cc3)C(=O)c3cc(OC)c(OC)c(OC)c32)cc(OC)c1OC (stereo not drawn)	49.7	28.4	1.66	3.25	47.2	> 7	Activity [6]: 9.38%; Activity [10]: 2648.31 pg/mL; Activity (K562 [11]): Active; Activity [12]: 1046.79 pg/mL; Activity [7]: 2730.53 pg/mL; Activity [13]: 12.11%; Activity (Tubulin (Homo sapiens) [14]): Active; Activity (MDA-MB-231 [15]): Active; Activity [8]: 1180.12 pg/mL; Activity (Tubulin (Homo sapiens) [16]): Active; Activity [9]: 12.34%; Activity [17]: 15.04%
COc1ccc2c(c1)CC(Cc1ccc(CCC(=O)NO)cc1)C2=O (stereo not drawn)	93.9	1.85	61.8	> 100	114		
COc1cccc2c1C(=O)c1c(O)c3c(c(O)c1C2=O)C[C@@](O)(C(=O)CO)C[C@@H]3O[C@H]1C[C@H](N)[C@H](O)[C@H](C)O1 [DOXORUBICIN]			5.23	0.57	1.87		Activity (MDA-MB-231 [18]): Active
COc1cc2c(cc1OC)C(=O)/C(=C\c1ccc(C(=O)NO)cc1)C2	> 100	1.88	46.9	> 100	88.4	> 7	
COc1cc(C2c3c(cc(OC)c(OC)c3OC)C(=O)C2Cc2ccc(CCC(=O)NO)cc2)cc(OC)c1OC (stereo not drawn)	52.3	1.47	51.9	20.7	76.2	2.5	
